Measured values taken from ChEMBL document CHEMBL4619773, “Chemoreactive-Inspired Discovery of Influenza A Virus Dual Inhibitor to Block Hemagglutinin-Mediated Adsorption and Membrane Fusion” (J Med Chem, 2020).
Activity calls are given as the source filed them. No cut-off for these calls is given here.

Tests used:
[1] = Cytotoxicity in dog MDCK cells assessed as reduction in cell viability incubated for 48 hrs by crystal violet staining based assay; set-up: species or system Canis lupus familiaris
[2] = tested on: Influenza A virus; assay: Antiviral activity against Influenza A virus (A/Puerto Rico/8/1934(H1N1)) infected in MDCK cells assessed as inhibition of virus-induced cytopathic effect incubated for 48 hrs by crystal violet staining based assay; assay type: functional, organism-based
How it was run: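 MDCK cells were infected at MOI 0.1, the inoculum was removed, and compounds were added in triplicate. After 48 h the cells were fixed in 4% formaldehyde (20 min, RT) and stained with 0.1% crystal violet (30 min). Dye was solubilized in methanol and read at 570 nm.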

[3] = AUC (0 to t) in mouse at 5 mg/kg, po administered as single dose; assay type: ADME, organism-based; conditions: in vivo
How it was run: (§1)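 Male Kunming mice (20-25 g) and male Sprague Dawley rats (180-220 g) were fasted 12 h before dosing. Oral dosing was by gavage as a suspension in 0.5% sodium carboxymethyl cellulose; iv dosing was via tail vein in PEG400. Serial plasma samples were taken to 24 h, protein-precipitated with acetonitrile plus N-CH3 internal standard, and quantified by LC-MS/MS (n=3). Bioavailability = AUCoral/AUCiv.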

[4] = AUC (0 to t) in mouse at 0.5 mg/kg, iv administered as single dose; assay type: ADME, organism-based; conditions: in vivo; how it was run: as §1
[5] = Cumulative drug excretion in mouse urine at 0.5 mg/kg, iv administered as single dose measured after 72 hrs; assay type: ADME, organism-based; conditions: read-out: Drug excretion
How it was run: (§2)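 Single oral (gavage, 0.5% CMC-Na) or iv (tail vein, PEG400) dosing was given to male Kunming mice or Sprague Dawley rats held in metabolic cages. Urine and feces were collected at intervals to 72 h. Feces were dried, ground and homogenized in water (1:9 w/v). Samples were precipitated with acetonitrile containing internal standard and analysed by LC-MS/MS.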

[6] = Cumulative drug excretion in rat feces at 0.35mg/kg, iv administered as single dose measured after 72 hrs; assay type: ADME, organism-based; conditions: faeces, read-out: Drug excretion; how it was run: as §2
[7] = tested on: Influenza A virus; assay: Antiviral activity against Influenza A virus (A/California/04/2009(H1N1)) infected in MDCK cells by HA assay; assay type: functional, organism-based
How it was run: (§3)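 MDCK cells were infected at high moi (≈3.0 PFU/cell). Virus-containing supernatants were serially diluted 2-fold and mixed with an equal volume of 1% chicken red blood cells. After 60 min at 4 °C, wells were scored for button sedimentation versus opaque agglutination to give titers.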

[8] = tested on: Influenza A virus H3N2; assay: Antiviral activity against Influenza A virus H3N2 (A/swine/Minnesota/02719/2009) infected in MDCK cells by HA assay; assay type: functional, organism-based; how it was run: as §3
[9] = tested on: Influenza A virus; assay: Antiviral activity against Influenza A virus (A/Puerto Rico/8/1934(H1N1)) infected in MDCK cells incubated for 3 days by crystal violet staining based plaque assay; assay type: functional, organism-based; conditions: 72 h
How it was run: (§4)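 Confluent MDCK monolayers were exposed to 10-fold serial virus dilutions for 1 h at 37 °C, then washed. The overlay was DMEM with 1.5% agarose, 0.02% DEAE-dextran and 1 µg/ml TPCK-trypsin. After 3 days at 37 °C in 5% CO2, cells were fixed with 0.05% glutaraldehyde, stained with 1% crystal violet in 20% ethanol, and plaques were counted.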

[10] = tested on: Influenza A virus; assay: Antiviral activity against Influenza A virus Virginia/ATCC1/2009 infected in MDCK cells incubated for 3 days by crystal violet staining based plaque assay; assay type: functional, organism-based; conditions: Virginia/ATCC1/2009, MDCK, 72 h; how it was run: as §4
[11] = tested on: Influenza A virus; assay: Antiviral activity against Influenza A virus (A/Puerto Rico/8/1934(H1N1)) infected in Kunming mouse assessed as decrease in pulmonary viral titers at 20 to 40 ug/day dosed intranasally starting 4 hrs after viral challenge and continued for 4 days by plaque assay; assay type: functional, organism-based
How it was run: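 Four-week-old female Kunming mice were infected intranasally with PR8 (500 PFU/mouse in 40 µL PBS), randomized, and dosed once daily orally or intranasally. On day 4 the mice were euthanized; lungs were removed, weighed, homogenized in PBS, and titrated by plaque assay.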

[12] = Toxicity in Influenza A virus (A/Puerto Rico/8/1934(H1N1)) infected Kunming mouse assessed as induction of body weight loss at 20 to 40 ug/day dosed intranasally starting 4 hrs after viral challenge and continued for 7 days by plaque assay; assay type: organism-based; conditions: in vivo, inhaled_or_intranasal
[13] = Toxicity in Influenza A virus (A/Puerto Rico/8/1934(H1N1)) infected Kunming mouse assessed as induction of body weight loss at 5 to 10 mg/kg/day, po starting 4 hrs after viral challenge and continued for 7 days by plaque assay; assay type: organism-based; conditions: in vivo
[14] = tested on: Influenza A virus; assay: Antiviral activity against Influenza A virus (A/Puerto Rico/8/1934(H1N1)) infected in Kunming mouse assessed as decrease in lung IL6 level at 20 to 40 ug/day dosed intranasally starting 4 hrs after viral challenge and continued for 4 days by ELISA; assay type: functional, organism-based
How it was run: (§5)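 Four-week-old female Kunming mice received PR8 intranasally (500 PFU/mouse in 40 µL PBS) and were then dosed once daily orally or intranasally. Lungs were collected on day 4, and TNF-α and IL-6 in lung tissue were measured by ELISA.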

[15] = tested on: Influenza A virus; assay: Antiviral activity against Influenza A virus (A/Puerto Rico/8/1934(H1N1)) infected in Kunming mouse assessed as decrease in lung IL6 level at 5 to 10 mg/kg/day, po starting 4 hrs after viral challenge and continued for 4 days by ELISA; assay type: functional, organism-based; how it was run: as §5
[16] = target: Neuraminidase (Influenza A virus (A/Puerto Rico/8/1934(H1N1))) (UniProt P03468); assay: Inhibition of neuraminidase in inactivated Influenza A virus (A/Puerto Rico/8/1934(H1N1)) supernatants at 12.5 to 200 ug/mL pre-incubated for 30 mins by fluorescence based assay relative to control
Chain of Neuraminidase (Influenza A virus (A/Puerto Rico/8/1934(H1N1))) (P03468 whole entry): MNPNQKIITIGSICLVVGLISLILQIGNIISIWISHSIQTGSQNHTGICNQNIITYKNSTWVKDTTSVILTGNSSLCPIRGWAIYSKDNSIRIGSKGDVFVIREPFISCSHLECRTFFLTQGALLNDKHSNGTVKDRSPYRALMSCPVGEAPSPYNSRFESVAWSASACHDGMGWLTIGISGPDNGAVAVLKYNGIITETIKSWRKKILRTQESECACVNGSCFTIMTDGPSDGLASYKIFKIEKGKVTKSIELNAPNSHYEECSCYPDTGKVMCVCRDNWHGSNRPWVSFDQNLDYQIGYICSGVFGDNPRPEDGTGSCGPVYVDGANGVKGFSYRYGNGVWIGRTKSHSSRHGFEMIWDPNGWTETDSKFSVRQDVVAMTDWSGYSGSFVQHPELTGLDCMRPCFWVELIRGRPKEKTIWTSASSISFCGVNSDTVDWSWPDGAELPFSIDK
How it was run: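 Inactivated PR8 virus supernatant was mixed with compound diluted in 33 mM MES ([…]) and 4 mM CaCl2 for 30 min at 37 °C. MUNANA (20 µM) was then added for 30 min at 37 °C. The reaction was stopped with 25% ethanol and 0.1 M glycine, pH 10.7. Fluorescence was read at ex 360 and em 440 nm.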

[17] = target: Hemagglutinin (Influenza A virus (A/Puerto Rico/8/1934(H1N1)), UniProt P03452); assay: Binding affinity to Influenza A virus (A/California/04/2009(H1N1)) Hemagglutinin at 1.5625 to 50 uM by SPR assay
Chain of Hemagglutinin (Influenza A virus (A/Puerto Rico/8/1934(H1N1)), UniProt P03452) (P03452 whole entry): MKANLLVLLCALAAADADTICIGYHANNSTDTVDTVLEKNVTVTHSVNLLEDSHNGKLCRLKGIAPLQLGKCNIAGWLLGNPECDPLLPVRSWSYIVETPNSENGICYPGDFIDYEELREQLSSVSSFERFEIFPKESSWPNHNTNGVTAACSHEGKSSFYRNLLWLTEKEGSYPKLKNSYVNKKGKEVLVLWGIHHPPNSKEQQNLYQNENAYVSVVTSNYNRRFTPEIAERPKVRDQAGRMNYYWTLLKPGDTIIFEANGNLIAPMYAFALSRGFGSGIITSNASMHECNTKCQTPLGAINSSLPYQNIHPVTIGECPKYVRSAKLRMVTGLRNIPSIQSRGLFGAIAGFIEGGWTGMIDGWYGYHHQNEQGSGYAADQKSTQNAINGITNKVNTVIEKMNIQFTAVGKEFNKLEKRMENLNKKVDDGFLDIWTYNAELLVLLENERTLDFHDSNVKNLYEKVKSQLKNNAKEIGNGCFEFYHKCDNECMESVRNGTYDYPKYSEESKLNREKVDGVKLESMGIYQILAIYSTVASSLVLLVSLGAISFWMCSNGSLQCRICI
How it was run: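 HA protein was immobilized on CM5 chips. Compound (50, […], 12.5, 6.25, 3.125, 1.5625 µM) was injected for 2 min, followed by a 10-min PBST wash and regeneration with 2 mM NaOH for 30 s. Runs were at 25 °C with 2 µl/s flow, using a blank HA-free reference channel. KD was obtained from kinetic fitting.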

[18] = target: Hemagglutinin (Influenza A virus (A/Puerto Rico/8/1934(H1N1))) (UniProt P03452); assay: Inhibition of Hemagglutinin in Influenza A virus (A/Puerto Rico/8/1934(H1N1))/H1N1 pseudovirus infected in 293FT cells assessed as reduction in virus infection at 50 ug/ml pre-treated with virus before infection and measured after 48 hrs by inverted fluorescence microscopy; assay type: cell-based
Chain of Hemagglutinin (Influenza A virus (A/Puerto Rico/8/1934(H1N1))) (P03452 whole entry): as above
How it was run: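 PR8 pseudoviruses (IAV-GFP) carrying wild-type HA or a mutant HA (T30N/E233D/T359A or T359A) were made in 293FT cells by co-transfecting HA, NA, HIV backbone and GFP reporter plasmids, and supernatants were harvested at 48 h. Pseudovirus was pretreated with compound at 50 µg/ml for 1 h at 37 °C before infection. Infected GFP-positive cells were viewed by fluorescence microscopy 48 h p.i.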

Structure (SMILES): CC(=O)c1cc(C)c(O)c(Cc2[nH]c3ccccc3c2Cc2c(O)c(C)cc(C(C)=O)c2O)c1O
- CC50 at 48 h [1]: 1470 µM
- IC50 [2]: 26.4 µM
- AUC(0-t) [3]: 152 ng·h/mL
- AUC(0-t) [4]: 269 ng·h/mL
- dose excreted at 72 h [5]: 0.3%
- dose excreted at 72 h [6]: 7.2%
- Activity [7]: Dose-dependent effect
- Activity [8]: Dose-dependent effect
- IC50 [9]: < 13 µg/mL
- IC50 [10]: < 13 µg/mL
- Activity [11]: Active
- Activity [12]: Non-Toxic
- Activity [13]: Non-Toxic
- Activity [14]: Active
- Activity [15]: Active
- inhibition [16]: < 15%
- Kd [17]: 6.9 µM
- inhibition [18]: Active
